# Test results from PubChem BioAssay AID1480 (NMMLSC, 2009).
# The list shows a part of the results. Values without a mark were called inactive.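 The calls were made as follows: active = fluorescence in ABCG2-expressing cells above the plate's control-well mean plus 3 SD (cut at about 15 in these data); inactive = the rest.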
# Assay: green-channel fluorescence of compounds in IgMXP3 cells – cell-based, 488/530 nm, flow cytometry, artefact control for ABC transporter inhibitor project, confirmation (AID 1480);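 also: median cell fluorescence with compound minus that of DMSO-treated control cells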
# Settings: compound autofluorescence 488/530 nm, at 6.6 µM, active compounds read high
# Outline: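 Assay system: drug-resistant ABCG2-expressing IgMXP3 cells, unlabeled with substrate. Quantity: 3 million cells/mL final. Medium: JC-1 kit assay buffer. Probe or stimulus: no JC-1 substrate. Dosing: single dose, test compound at 6.6 µM final. Times: Cell–compound exposure 10 min, 25 °C, end-over-end rotation. Measured by: flow cytometry, FL1 green emission. Controls: DMSO vehicle wells.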
smiles,measurement,value
COC(=O)COc1cc(C)cc2oc(=O)c3c(c12)CCCC3,fluorescence,1.36
